From article PMC10598825 (JACS Au, 2023)
Positions count from the first letter of the chain named.

Assays:
BcTSPO S22C-PEG = assay: Tryptophan fluorescence quenching binding assay; parameters: species or system Bacillus cereus; settings: DDM-solubilized TSPO S22C conjugated with 5 kDa PEG; higher than WT
BcTSPO 34/151-D33P [1] = biological target: T1, BcTSPO 34/151-D33P (Bacillus cereus, UniProt Q81BL7, A34C/C107S/D33P/S151C); assay: Tryptophan fluorescence quenching binding assay; settings: detergent-solubilized TSPO 34/151-D33P; in words
T1 sequence (Q81BL7 1-153 D33P/A34C/C107S/S151C): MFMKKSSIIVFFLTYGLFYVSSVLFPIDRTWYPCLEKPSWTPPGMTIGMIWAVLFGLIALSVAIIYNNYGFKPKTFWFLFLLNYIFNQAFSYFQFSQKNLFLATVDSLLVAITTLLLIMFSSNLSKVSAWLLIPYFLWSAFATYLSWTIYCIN

BcTSPO 34/151-K98E [2] = biological target: T2, BcTSPO 34/151-K98E (Bacillus cereus, UniProt Q81BL7, A34C/C107S/K98E/S151C); assay: Tryptophan fluorescence quenching binding assay; settings: detergent-solubilized TSPO 34/151-K98E; in words
T2 sequence (Q81BL7 1-153 A34C/K98E/C107S/S151C): T1 sequence (Q81BL7 1-153 D33P/A34C/C107S/S151C) with P33D, K98E

BcTSPO 34/151-K98E [3] = biological target: T2, BcTSPO 34/151-K98E; assay: PpIX degradation activity assay; type: biochemical; settings: TSPO 34/151-K98E in nanodiscs, PpIX:TSPO 1:1
Outline: (§1)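 His10-tagged Bacillus cereus TSPO (C107S cysteine-free background) was expressed in E. coli BL21(DE3) pLysS, Ni-purified in β-DDM, then reconstituted into MSP1D1 nanodiscs with POPC:POPE 60:40 (TSPO/MSP/lipid/cholate 1/4/270/540). PpIX and loaded nanodiscs were mixed 1:1 molar in a 1 mm quartz cuvette. Emission at 633 nm was recorded in pulses of 60 s continuous illumination. V0 was taken as the absolute slope of a linear fit to the first three points (~120 s). Triplicate, mean ± SE.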

BcTSPO 34/151-D33P [4] = biological target: T1, BcTSPO 34/151-D33P; assay: PpIX degradation activity assay; type: biochemical; settings: TSPO 34/151-D33P in nanodiscs, PpIX:TSPO 1:1
Outline: as §1

WT BcTSPO = biological target: T3, WT BcTSPO (Bacillus cereus, UniProt Q81BL7); assay: PpIX degradation activity assay; type: biochemical; settings: WT TSPO in nanodiscs, PpIX:TSPO 1:1, light exposure
T3 sequence (Q81BL7 1-153): T1 sequence (Q81BL7 1-153 D33P/A34C/C107S/S151C) with P33D, C34A, S107C, C151S
Outline: as §1

BcTSPO W51F [5] = biological target: T4, BcTSPO W51F (Bacillus cereus, UniProt Q81BL7, C107S/W51F); assay: Tryptophan fluorescence quenching binding assay; settings: detergent-solubilized TSPO W51F; in words
T4 sequence (Q81BL7 1-153 W51F/C107S): T1 sequence (Q81BL7 1-153 D33P/A34C/C107S/S151C) with P33D, C34A, W51F, C151S

[6] = biological target: T5, BcTSPO 23/35 double-cysteine variant (Bacillus cereus, UniProt Q81BL7, C107S/L35C/V23C); assay: PpIX degradation activity assay; type: biochemical; settings: TSPO 23/35 in nanodiscs, PpIX:TSPO 1:1
T5 sequence (Q81BL7 1-153 V23C/L35C/C107S): T1 sequence (Q81BL7 1-153 D33P/A34C/C107S/S151C) with V23C, P33D, C34A, L35C, C151S
Outline: as §1

BcTSPO 34/102-D33P [7] = biological target: T6, BcTSPO 34/102-D33P (Bacillus cereus, UniProt Q81BL7, A34C/C107S/D33P/L102C); assay: PpIX degradation activity assay; type: biochemical; settings: TSPO 34/102-D33P in nanodiscs, PpIX:TSPO 1:1
T6 sequence (Q81BL7 1-153 D33P/A34C/L102C/C107S): T1 sequence (Q81BL7 1-153 D33P/A34C/C107S/S151C) with L102C, C151S
Outline: as §1

BcTSPO 34/102-K98E [8] = biological target: T7, BcTSPO 34/102-K98E (Bacillus cereus, UniProt Q81BL7, A34C/C107S/K98E/L102C); assay: Tryptophan fluorescence quenching binding assay; settings: detergent-solubilized TSPO 34/102-K98E; in words
T7 sequence (Q81BL7 1-153 A34C/K98E/L102C/C107S): T1 sequence (Q81BL7 1-153 D33P/A34C/C107S/S151C) with P33D, K98E, L102C, C151S

[9] = biological target: T8, BcTSPO 23/151 double-cysteine variant (Bacillus cereus, UniProt Q81BL7, C107S/S151C/V23C); assay: PpIX degradation activity assay; type: biochemical; settings: TSPO 23/151 in nanodiscs, PpIX:TSPO 1:1
T8 sequence (Q81BL7 1-153 V23C/C107S/S151C): T1 sequence (Q81BL7 1-153 D33P/A34C/C107S/S151C) with V23C, P33D, C34A
Outline: as §1

BcTSPO W138F [10] = biological target: T9, BcTSPO W138F (Bacillus cereus, UniProt Q81BL7, C107S/W138F); assay: Tryptophan fluorescence quenching binding assay; settings: detergent-solubilized TSPO W138F; in words
T9 sequence (Q81BL7 1-153 C107S/W138F): T1 sequence (Q81BL7 1-153 D33P/A34C/C107S/S151C) with P33D, C34A, W138F, C151S

BcTSPO 34/151-W138F [11] = biological target: T10, BcTSPO 34/151-W138F (Bacillus cereus, UniProt Q81BL7, A34C/C107S/S151C/W138F); assay: Tryptophan fluorescence quenching binding assay; settings: detergent-solubilized TSPO 34/151-W138F; in words
T10 sequence (Q81BL7 1-153 A34C/C107S/W138F/S151C): T1 sequence (Q81BL7 1-153 D33P/A34C/C107S/S151C) with P33D, W138F

BcTSPO 34/102-K98E [12] = biological target: T7, BcTSPO 34/102-K98E; assay: PpIX degradation activity assay; type: biochemical; settings: TSPO 34/102-K98E in nanodiscs, PpIX:TSPO 1:1
Outline: as §1

BcTSPO 34/102-D33P [13] = biological target: T6, BcTSPO 34/102-D33P; assay: Tryptophan fluorescence quenching binding assay; settings: detergent-solubilized TSPO 34/102-D33P; in words
BcTSPO 34/151-W138F [14] = biological target: T10, BcTSPO 34/151-W138F; assay: PpIX degradation activity assay; type: biochemical; settings: TSPO 34/151-W138F in nanodiscs, PpIX:TSPO 1:1
Outline: as §1

BcTSPO W51F [15] = biological target: T4, BcTSPO W51F; assay: PpIX degradation activity assay; type: biochemical; settings: TSPO W51F in nanodiscs, PpIX:TSPO 1:1
Outline: as §1

[16] = biological target: T5, BcTSPO 23/35 double-cysteine variant; assay: Tryptophan fluorescence quenching binding assay; settings: detergent-solubilized TSPO 23/35; in words
BcTSPO W138F [17] = biological target: T9, BcTSPO W138F; assay: PpIX degradation activity assay; type: biochemical; settings: TSPO W138F in nanodiscs, PpIX:TSPO 1:1
Outline: as §1

[18] = biological target: T11, BcTSPO 34/102 double-cysteine variant (Bacillus cereus, UniProt Q81BL7, A34C/C107S/L102C); assay: PpIX degradation activity assay; type: biochemical; settings: TSPO 34/102 in nanodiscs, PpIX:TSPO 1:1
T11 sequence (Q81BL7 1-153 A34C/L102C/C107S): T1 sequence (Q81BL7 1-153 D33P/A34C/C107S/S151C) with P33D, L102C, C151S
Outline: as §1

[19] = biological target: T12, BcTSPO 34/151 double-cysteine variant (Bacillus cereus, UniProt Q81BL7, A34C/C107S/S151C); assay: PpIX degradation activity assay; type: biochemical; settings: TSPO 34/151 in nanodiscs, PpIX:TSPO 1:1
T12 sequence (Q81BL7 1-153 A34C/C107S/S151C): T1 sequence (Q81BL7 1-153 D33P/A34C/C107S/S151C) with P33D
Outline: as §1

## C=CC1=C(C)c2cc3[nH]c(cc4nc(cc5[nH]c(cc1n2)c(C)c5CCC(=O)O)C(CCC(=O)O)=C4C)c(C)c3C=C [PpIX, protoporphyrin IX]
BcTSPO S22C-PEG
  Kd value of S22C-PEG relative to that of WT: approximately 10 fold
BcTSPO 34/151-D33P [1]
  dissociation constant Kd of PpIX compared with WT: much higher
BcTSPO 34/151-K98E [2]
  dissociation constant Kd of PpIX compared with WT: much higher
BcTSPO 34/151-K98E [3]
  reaction velocity V0 of PpIX degradation: approximately 5 nM/s
BcTSPO 34/151-D33P [4]
  reaction velocity V0 of PpIX degradation: approximately 5 nM/s
WT BcTSPO
  reaction velocity V0 of PpIX degradation: approximately 17 nM/s
BcTSPO W51F [5]
  dissociation constant Kd of PpIX compared with WT: much higher
[6]
  reaction velocity V0 of PpIX degradation: approximately 5 nM/s
BcTSPO 34/102-D33P [7]
  reaction velocity V0 of PpIX degradation: approximately 5 nM/s
BcTSPO 34/102-K98E [8]
  dissociation constant Kd of PpIX compared with WT: much higher
[9]
  reaction velocity V0 of PpIX degradation: approximately 17 nM/s
BcTSPO W138F [10]
  binding of PpIX compared with WT: as strongly as WT
BcTSPO 34/151-W138F [11]
  binding of PpIX compared with WT: as strongly as WT
BcTSPO 34/102-K98E [12]
  reaction velocity V0 of PpIX degradation: approximately 5 nM/s
BcTSPO 34/102-D33P [13]
  dissociation constant Kd of PpIX compared with WT: much higher
BcTSPO 34/151-W138F [14]
  reaction velocity V0 of PpIX degradation: below 2 nM/s
BcTSPO W51F [15]
  reaction velocity V0 of PpIX degradation: approximately 5 nM/s
[16]
  dissociation constant Kd of PpIX compared with WT: much higher
BcTSPO W138F [17]
  reaction velocity V0 of PpIX degradation: below 2 nM/s
[18]
  reaction velocity V0 of PpIX degradation: approximately 17 nM/s
[19]
  reaction velocity V0 of PpIX degradation: approximately 17 nM/s
